Assay results reported in ChEMBL document CHEMBL4041500, “Attenuation of Mycobacterium species through direct and macrophage mediated pathway by unsymmetrical diaryl urea” (Eur J Med Chem, 2017).
Values after ≈ are worked out from the molar mass of the structure shown.

How the values were obtained:
[1] = test system: Mycolicibacterium smegmatis; assay: Antimycobacterial activity against Mycobacterium smegmatis MC2 155 after 48 hrs by serial dilution method; assay type: functional; conditions: str. MC2 155, 48 h
Summary of the method: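 M. smegmatis grown in Middlebrook 7H9 with 10% albumin–dextrose complex and 0.03% Tween80 at 37 °C. Twofold serial dilutions of compound were combined with mid-log culture diluted to OD570 0.01, giving a final range of […] in 7H9 broth. Incubated in ambient air at 37 °C for 48 h. MIC taken as the lowest concentration preventing visible growth.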

[2] = test system: Mycobacterium tuberculosis; assay: Antimycobacterial activity against Mycobacterium tuberculosis H37Rv ATCC 27294 after 7 days by microplate alamar blue assay; assay type: functional; conditions: H37Rv ATCC 27294, 168 h
Summary of the method: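 MABA run in 7H12 medium in 96-well plates for 7 days at 37 °C. Alamar Blue and Tween 80 were then added for a further 24 h. Fluorescence was read at 530/590 nm. MIC was the lowest concentration giving a 90% fluorescence (or luminescence) reduction versus controls. Luciferase reporter strains or intracellular ATP were used for compounds with background fluorescence. Isoniazid and rifampin were run as controls.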

[3] = test system: Mycobacterium tuberculosis; assay: Antimycobacterial activity against Mycobacterium tuberculosis H37Rv ATCC 27294 at 50 ug/ml after 7 days by microplate alamar blue assay relative to control; assay type: functional; conditions: H37Rv ATCC 27294, 168 h
[4] = test system: Mycobacterium tuberculosis; assay: Antimycobacterial activity against Mycobacterium tuberculosis MC2 6030 after 2 to 3 weeks by agar plate method; assay type: functional
Summary of the method: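 Strain mc²6030 is a pantothenate auxotroph lacking RD1, grown at 37 °C in Sauton's medium plus 20 μg/ml pantothenic acid. Serial 10-fold dilutions of actively growing culture were plated on 7H10/OADC agar with 20 μg/ml pantothenic acid and increasing compound concentrations, from 10 mg/ml DMSO stocks. Plates were held 2–3 weeks at 37 °C. MIC was the concentration inhibiting 99% of growth; isoniazid served as control.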

HepG2 = assay: Cytotoxicity against human HepG2 cells assessed as reduction in cell viability after 72 hrs by MTT assay; assay type: cell-based; conditions: hepg2, 72 h
Summary of the method: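 HepG2 cells grown in Eagle's MEM with 10% FBS at 37 °C and 5% CO2. Cells were scraped, resuspended at ~1 × 10^6 cells/mL, plated and left 24 h, then exposed to compound at 400 to 0.2 µg/mL for 72 h. Viability read by MTT assay. IC50 (50% loss of viability) taken from a dose–response curve versus log10 concentration.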

Peritoneal macrophage = assay: Cytotoxicity against Balb/c mouse peritoneal macrophages assessed as reduction in cell viability after 48 hrs by MTT assay; assay type: cell-based
Summary of the method: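 Murine peritoneal macrophages, 1 × 10^6 cells/well, exposed to compound at 0.1 to 250 µg/ml in RPMI-1640 with 10% FBS for 48h. MTT (5 mg/ml) added for 3 h at 37°C, formazan dissolved in 0.04M HCl in isopropanol for 15 min at room temperature, absorbance read at 570 nm. IC50 (50% loss of viability) taken from a dose–response curve of percentage activity versus log10 concentration.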

Row | Compound | MIC [1] [µg/mL] | MIC90 [2] [µg/mL] | inhibition at 50 µg/mL [3] [%] | MIC99 [4] [µg/mL] | Activity (HepG2) [µg/mL] | Activity (Peritoneal macrophage) [µg/mL]
1 | CC(C)=CCOc1cccc(NC(=O)Nc2ccccc2)c1 | > 200 | > 50 | 79 | 30 (≈ 101 µM) | 168.2 | 141.8
2 | CCCCOc1cccc(NC(=O)Nc2ccccc2)c1 | > 200 | > 50 | 57 | 50 to 100 (≈ 176 to 352 µM) | 124.1 | 121.7
3 | C=CCOc1ccc(NC(=O)Nc2ccccc2C)cc1 | 50 (≈ 177 µM) | 24.5 (≈ 86.8 µM) |  | 100 (≈ 354 µM) | 99.2 | 122.1
4 | CC(C)=CCOc1cccc(NC(=O)Nc2ccc(Br)cc2)c1 | 50 to 100 (≈ 133 to 266 µM) | > 50 | 86 |  | 135.6 | 140.2
5 | CCCCOc1ccc(NC(=O)Nc2cccc([N+](=O)[O-])c2)cc1 |  |  |  |  |  | 75.2
6 | CC(C)=CCOc1cccc(NC(=O)Nc2cccc(Cl)c2)c1 | 25 (≈ 75.6 µM) | 48.6 (≈ 147 µM) |  |  | 114.3 | 96.7
7 | C=CCOc1cccc(NC(=O)Nc2ccccc2)c1 | 100 (≈ 373 µM) | > 50 | 73 | 20 (≈ 74.5 µM) | 150.6 | 142.5
8 | CCCCOc1cccc(NC(=O)Nc2cccc([N+](=O)[O-])c2)c1 | > 200 | > 50 | 79 | 50 (≈ 152 µM) | 97.3 | 74.3
9 | CC(C)CCOc1ccc(NC(=S)Nc2ccc(OCCC(C)C)cc2)cc1 [TIOCARLIDE] | 25 (≈ 62.4 µM) | 2.3 (≈ 5.74 µM) |  |  | 31.3 | 12.5
10 | CC(C)=CCOc1cccc(NC(=O)Nc2ccccc2Cl)c1 | 50 (≈ 151 µM) | > 50 | 64 |  | 128.2 | 105.6
11 | CC(C)=CCOc1cccc(NC(=O)Nc2ccccc2F)c1 | 50 (≈ 159 µM) | > 50 | 45 |  | 82.4 | 68.2
12 | CC(C)=CCOc1cccc(NC(=O)Nc2ccc(C(F)(F)F)cc2)c1 | 6.25 (≈ 17.2 µM) | > 50 | 69 |  | 142.2 | 115.3
13 | CCCCOc1cccc(NC(=O)Nc2ccccc2C)c1 | > 200 | > 50 | 70 | > 100 | 175.1 | 152.9
14 | CCCCOc1ccc(NC(=O)Nc2cccc(C#N)c2)cc1 | > 200 | > 50 | 22 | > 100 | 206.7 | 180.9
15 | C=CCOc1cccc(NC(=O)Nc2cccc([N+](=O)[O-])c2)c1 | 50 (≈ 160 µM) | > 50 | 76 | 5 (≈ 16 µM) | 105.6 | 78.4
16 | C=CCOc1ccc(NC(=O)Nc2ccccc2)cc1 | > 200 | > 50 | 84 | > 100 | 182.4 | 152.6
17 | CC(C)=CCOc1ccc(NC(=O)Nc2ccccc2C)cc1 | 50 to 200 (≈ 161 to 644 µM) | > 50 | 61 to 75 | 50 to 100 (≈ 161 to 322 µM) |  | 81.3

Row | Compound | MIC [1] [µg/mL] | MIC90 [2] [µg/mL] | inhibition at 50 µg/mL [3] [%] | MIC99 [4] [µg/mL] | Activity (HepG2) [µg/mL] | Activity (Peritoneal macrophage) [µg/mL]
18 | CC(C)=CCOc1cccc(NC(=O)Nc2ccc(F)cc2)c1 | 100 (≈ 318 µM) | > 50 | 68 |  | 102.8 | 87.1
19 | CC(C)=CCOc1cccc(NC(=O)Nc2ccc(Cl)cc2)c1 | 50 to 100 (≈ 151 to 302 µM) | > 50 | 75 |  | 122.3 | 115.3
20 | CC(C)=CCOc1cccc(NC(=O)Nc2ccc(C)cc2)c1 | 12.5 (≈ 40.3 µM) | 10.5 (≈ 33.8 µM) |  |  | 140.6 | 127.6
21 | CC(C)=CCOc1cccc(NC(=O)Nc2ccccc2[N+](=O)[O-])c1 | > 200 | > 50 | 43 |  | 61.4 | 58.1
22 | CC(C)=CCOc1cccc(NC(=O)Nc2ccc([N+](=O)[O-])cc2)c1 | 100 (≈ 293 µM) | > 50 | 94 |  | 91.6 | 75.2
23 | C=CCOc1cccc(NC(=O)Nc2ccccc2C)c1 | > 200 | > 50 | 68 | > 100 | 102.4 | 90.3
24 | CC(C)=CCOc1cccc(NC(=O)Nc2ccccc2Br)c1 | 25 (≈ 66.6 µM) | 38.7 (≈ 103 µM) |  |  | 131.9 | 119.4
25 | CCCCOc1ccc(NC(=O)Nc2ccccc2)cc1 | > 200 | > 50 | 41 | > 100 | 132.5 | 108.9
26 | C=CCOc1ccc(NC(=O)Nc2cccc([N+](=O)[O-])c2)cc1 | 100 (≈ 319 µM) | 45.5 (≈ 145 µM) |  | 10 to 100 (≈ 31.9 to 319 µM) | 111.4 | 87.5
27 | CC(C)=CCOc1ccc(NC(=O)Nc2cccc([N+](=O)[O-])c2)cc1 | > 200 | > 50 | 69 | > 100 | 142.6 | 131.2
28 | CC(C)=CCOc1ccc(NC(=O)Nc2cccc(C#N)c2)cc1 | 50 (≈ 156 µM) | > 500 | 82 | 5 (≈ 15.6 µM) | 186.4 | 169.1
29 | CC(C)=CCOc1cccc(NC(=O)Nc2cccc(Br)c2)c1 | 12.5 (≈ 33.3 µM) | 26.5 (≈ 70.6 µM) |  |  | 148.1 | 131.8
30 | CC(C)=CCOc1cccc(NC(=O)Nc2ccccc2C(F)(F)F)c1 | 12.5 (≈ 34.3 µM) | > 50 | 45 |  | 71.4 | 69.4
31 | C=CCOc1ccc(NC(=O)Nc2cccc(C#N)c2)cc1 | > 200 | > 50 | 66 | > 100 | 103.5 | 96.7
32 | NNC(=O)c1ccncc1 [ISONIAZID] | 6.25 (≈ 45.6 µM) | 0.11 (≈ 0.802 µM) |  | 0.05 (≈ 0.365 µM) | > 200 | > 200
33 | CC(C)=CCOc1cccc(NC(=O)Nc2cccc(C)c2)c1 | 50 (≈ 161 µM) | 32.2 (≈ 104 µM) |  |  | 175.3 | 160.3
